Measurements: ChEMBL document CHEMBL1125189, “Relaxant activity of 6-cyano-2,2-dimethyl-2H-1-benzopyran-4-carboxamides and -thiocarboxamides and their analogues in guinea pig trachealis” (J Med Chem, 1991)

Test system: Cavia porcellus
Assay: Inhibition of Histamine-induced bronchospasm was measured by measuring % prolongation of collapse time of guinea pig at different intervals of time at a peroral dose of 5 mg/kg (time between dose and challenge 60 min)
Type: functional
Conditions: route oral
How it was run: (§1)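 Male guinea pigs (400-460 g) were dosed orally with compound or vehicle and placed in a ca. 8-L chamber. At set times after dosing they were challenged for 4 min with aerosol from 5 mM histamine diphosphate, generated over 20 s by ultrasonic nebulizer. Time from aerosol to collapse was recorded. Data are means ± SE.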

| Structure (SMILES) | Prolongation |
| --- | --- |
| C/N=C(/S)C1=CC(C)(C)Oc2ccc(C#N)cc21 | 12% |
| CO/C(=N\c1ccccc1)C1=C(O)C(C)(C)Oc2ccc(C#N)cc21 | 1% |

Test system: Cavia porcellus
Assay: Inhibition of Histamine-induced bronchospasm was measured by measuring % prolongation of collapse time of guinea pig at different intervals of time at a peroral dose of 20 mg/kg (time between dose and challenge 120 min)
Type: functional
Conditions: route oral
How it was run: as §1

| Structure (SMILES) | Prolongation |
| --- | --- |
| C/N=C(/S)C1=CC(C)(C)Oc2ccc(C#N)cc21 | 187% |

Test system: Cavia porcellus
Assay: Inhibition of Histamine-induced bronchospasm was measured by measuring % prolongation of collapse time of guinea pig at different intervals of time at a peroral dose of 20 mg/kg (time between dose and challenge 30 min)
Type: functional
Conditions: route oral
How it was run: as §1

| Structure (SMILES) | Prolongation |
| --- | --- |
| C/N=C(/S)C1=CC(C)(C)Oc2ccc(C#N)cc21 | 244% |
| CC1(C)Oc2ccc(C#N)cc2C(/C(S)=N/c2ccccc2)=C1O | 14% |

Species on record: Cavia porcellus
Assay: Inhibition of spontaneous tone in guinea pig tracheal spirals
Type: functional, Trachea
Conditions: not given
How it was run: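 Guinea pig tracheal spiral strips held isometrically in oxygenated Krebs solution. Intrinsic activity is the ratio of maximum relaxation to the isoprenaline maximum, given as an arithmetic mean.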

| Structure (SMILES) | IC50 |
| --- | --- |
| CC1(C)Oc2ccc(C#N)cc2C(/C(S)=N/c2ccccc2)C1O (cis isomer) | > 20 µM |
| CC(C)(C)/N=C(\S)C1c2cc(C#N)ccc2OC(C)(C)C1O (stereo in doubt; 11b) | 11.1 µM |
| C/N=C(\S)C1c2cc(C#N)ccc2OC(C)(C)C1O (trans isomer) | 5.6 µM |
| CC1(C)Oc2ccc(C#N)cc2C(/C(S)=N/c2ccccc2)C1O (trans isomer) | 3.4 µM |

Same assay, conditions: Cavia porcellus, Trachea

| Structure (SMILES) | IC50 |
| --- | --- |
| CSC(SC)=C1C(=O)C(C)(C)Oc2ccc(C#N)cc21 | > 20 µM |
| CC1(C)Oc2ccc(C#N)cc2C(c2nc3ccccc3s2)=C1O | 1.36 µM |
| COC1=C(C(=O)Nc2ccccc2)c2cc(C#N)ccc2OC1(C)C | > 20 µM |
| CC1(C)C=C(C(=O)Nc2ccccc2)c2cc(C#N)ccc2O1 | 1.14 µM |
| COc1ccc(NC(=S)C2=C(O)C(C)(C)Oc3ccc(C#N)cc32)cc1 | 6.4 µM |
| CC(C)(C)/N=C(\S)C1=CC(C)(C)Oc2ccc(C#N)cc21 | > 20 µM |
| COc1ccc(NC(=O)C2=C(O)C(C)(C)Oc3ccc(C#N)cc32)cc1 | 1.2 µM |
| CC(C)(C)/N=C(\S)C1=C(O)C(C)(C)Oc2ccc(C#N)cc21 | 4.35 µM |
| CC1(C)Oc2ccc(C#N)cc2C(/C(S)=N/c2ccccc2)=C1O | 0.25 µM |
| CC1(C)Oc2ccc(C#N)cc2C(C)(C(=O)Nc2ccccc2)C1=O (stereo not given) | > 20 µM |
| CC(=O)OC1=C(C(=O)N(C(C)=O)c2ccccc2)c2cc(C#N)ccc2OC1(C)C | 1.35 µM |
| C/N=C(\S)C1c2cc(C#N)ccc2OC(C)(C)C1O (cis isomer) | 5.92 µM |
| CC(C)(C)/N=C(\S)C1c2cc(C#N)ccc2OC(C)(C)C1O (stereo in doubt; 11a) | > 20 µM |

Species on record: Cavia porcellus
Assay: Evaluated by measuring inhibition of spontaneous tone in guinea pig tracheal spirals
Type: functional, Trachea
Conditions: not given
How it was run: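 Guinea pig tracheal spiral strips held isometrically in oxygenated Krebs solution. […] It is generally a geometric mean of ≥3 determinations, except where IC50 >15 μM. Intrinsic activity is the ratio of maximum relaxation to the isoprenaline maximum, given as an arithmetic mean.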

| Structure (SMILES) | Intinsic activity |
| --- | --- |
| CC1(C)Oc2ccc(C#N)cc2C(c2nc3ccccc3s2)=C1O | 0.96 |
| C/N=C(/S)C1=CC(C)(C)Oc2ccc(C#N)cc21 | 0.88 |
| CC1(C)Oc2ccc(C#N)cc2C(F)(C(=O)Nc2ccccc2)C1=O (stereo not given) | 0.95 |
| CC1(C)C=C(C(=O)Nc2ccccc2)c2cc(C#N)ccc2O1 | 0.86 |
| COc1ccc(NC(=S)C2=C(O)C(C)(C)Oc3ccc(C#N)cc32)cc1 | 0.6 |
| CC(C)(C)/N=C(\S)C1=CC(C)(C)Oc2ccc(C#N)cc21 | 0 |
| COc1ccc(NC(=O)C2=C(O)C(C)(C)Oc3ccc(C#N)cc32)cc1 | 0.94 |
| CC(C)(C)/N=C(\S)C1=C(O)C(C)(C)Oc2ccc(C#N)cc21 | 0.93 |
| CC1(C)Oc2ccc(C#N)cc2C(/C(S)=N/c2ccc(F)cc2)=C1O | 0.88 |
| CC1(C)Oc2ccc(C#N)cc2C(C(=O)Nc2ccccc2)=C1O | 0.98 |
| CC1(C)Oc2ccc(C#N)cc2C(/C(S)=N/c2ccccc2)=C1O | 0.99 |
| CO/C(=N\c1ccccc1)C1=C(O)C(C)(C)Oc2ccc(C#N)cc21 | 0.82 |
| CC(=O)OC1=C(C(=O)N(C(C)=O)c2ccccc2)c2cc(C#N)ccc2OC1(C)C | 0.95 |
| C/N=C(\S)C1=C(O)C(C)(C)Oc2ccc(C#N)cc21 | 0.69 |
| C/N=C(\S)C1c2cc(C#N)ccc2OC(C)(C)C1O (cis isomer) | 0.84 |
| CC1(C)Oc2ccc(C#N)cc2C(/C(S)=N/c2ccccc2)C1O (cis isomer) | 0.14 |
| CC(C)(C)/N=C(\S)C1c2cc(C#N)ccc2OC(C)(C)C1O (stereo in doubt; 11a) | 0.3 |
| CC(C)(C)/N=C(\S)C1c2cc(C#N)ccc2OC(C)(C)C1O (stereo in doubt; 11b) | 0.79 |
| C/N=C(\S)C1c2cc(C#N)ccc2OC(C)(C)C1O (trans isomer) | 0.93 |
| CC1(C)Oc2ccc(C#N)cc2C(/C(S)=N/c2ccccc2)C1O (trans isomer) | 0.82 |
| CC1(C)Oc2ccc(C#N)cc2C(N2CCCC2=O)C1O (stereo not given) [CROMAKALIM] | 0.89 |

Test system: Cavia porcellus
Assay: Inhibition of Histamine-induced bronchospasm was measured by measuring % prolongation of collapse time of guinea pig at different intervals of time at a peroral dose of 20 mg/kg (time between dose and challenge 90 min)
Type: functional
Conditions: route oral
How it was run: as §1

| Structure (SMILES) | Prolongation |
| --- | --- |
| C/N=C(/S)C1=CC(C)(C)Oc2ccc(C#N)cc21 | 175% |

Test system: Cavia porcellus
Assay: Inhibition of Histamine-induced bronchospasm was measured by measuring % prolongation of collapse time of guinea pig at different intervals of time at a peroral dose of 10 mg/kg (time between dose and challenge 15 min)
Type: functional
Conditions: route oral
How it was run: as §1

| Structure (SMILES) | Prolongation |
| --- | --- |
| CC1(C)Oc2ccc(C#N)cc2C(C(=O)Nc2ccccc2)=C1O | -6% |

Test system: Cavia porcellus
Assay: Inhibition of Histamine-induced bronchospasm was measured by measuring % prolongation of collapse time of guinea pig at different intervals of time at a peroral dose of 10 mg/kg (time between dose and challenge 60 min)
Type: functional
Conditions: route oral
How it was run: as §1

| Structure (SMILES) | Prolongation |
| --- | --- |
| C/N=C(/S)C1=CC(C)(C)Oc2ccc(C#N)cc21 | 9% |
| CC1(C)Oc2ccc(C#N)cc2C(F)(C(=O)Nc2ccccc2)C1=O (stereo not given) | 10% |
| CC1(C)Oc2ccc(C#N)cc2C(C(=O)Nc2ccccc2)=C1O | -14% |

Species on record: Cavia porcellus
Assay: Inhibition of Histamine-induced bronchospasm was measured by measuring % prolongation of collapse time of guinea pig
Type: functional
Conditions: not given
How it was run: as §1

| Structure (SMILES) | Prolongation |
| --- | --- |
| CC1(C)Oc2ccc(C#N)cc2C(N2CCCC2=O)C1O (stereo not given) [CROMAKALIM] | 174% |

Test system: Cavia porcellus
Assay: Inhibition of Histamine-induced bronchospasm was measured by measuring % prolongation of collapse time of guinea pig at different intervals of time at a peroral dose of 20 mg/kg (time between dose and challenge 15 min)
Type: functional
Conditions: route oral
How it was run: as §1

| Structure (SMILES) | Prolongation |
| --- | --- |
| CC1(C)Oc2ccc(C#N)cc2C(/C(S)=N/c2ccccc2)=C1O | 63% |

Test system: Cavia porcellus
Assay: Inhibition of Histamine-induced bronchospasm was measured by measuring % prolongation of collapse time of guinea pig at different intervals of time at a peroral dose of 20 mg/kg (time between dose and challenge 60 min)
Type: functional
Conditions: route oral
How it was run: as §1

| Structure (SMILES) | Prolongation |
| --- | --- |
| CC1(C)Oc2ccc(C#N)cc2C(c2nc3ccccc3s2)=C1O | -1% |
| C/N=C(/S)C1=CC(C)(C)Oc2ccc(C#N)cc21 | 230% |
| CC1(C)C=C(C(=O)Nc2ccccc2)c2cc(C#N)ccc2O1 | 34% |
| CC1(C)Oc2ccc(C#N)cc2C(/C(S)=N/c2ccccc2)=C1O | 10% |
| CC(=O)OC1=C(C(=O)N(C(C)=O)c2ccccc2)c2cc(C#N)ccc2OC1(C)C | 5% |
